Assay results: ChEMBL document CHEMBL1255289, “In vitro antifungal activities of isavuconazole (BAL4815), voriconazole, and fluconazole against 1,007 isolates of zygomycete, Candida, Aspergillus, Fusarium, and Scedosporium species” (2008)
Values after ≈ are worked out from the molar mass of the structure shown.

Tests used:
Type in all cases: functional
Aspergillus terreus = assay: Antifungal activity against Aspergillus terreus isolates after 48 hrs by CLSI M38-A procedure based assay; conditions: Aspergillus terreus, 48 h
How it was run: (§1)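 Aspergillus isolates tested by CLSI M38-A broth microdilution at final 0.015–16 µg/ml and 35°C. Plates were read macroscopically at 48 h. The MIC was the lowest concentration producing complete inhibition of growth (MIC-0).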

Aspergillus fumigatus = assay: Antifungal activity against Aspergillus fumigatus isolates after 48 hrs by CLSI M38-A procedure based assay; conditions: Aspergillus fumigatus, 48 h; how it was run: as §1
Aspergillus flavus = assay: Antifungal activity against Aspergillus flavus isolates after 48 hrs by CLSI M38-A procedure based assay; conditions: Aspergillus flavus, 48 h; how it was run: as §1
Aspergillus niger = assay: Antifungal activity against Aspergillus niger isolates after 48 hrs by CLSI M38-A procedure based assay; conditions: Aspergillus niger, 48 h; how it was run: as §1
Aspergillus sp. = assay: Antifungal activity against Aspergillus sp. isolates after 48 hrs by CLSI M38-A procedure based assay; how it was run: as §1
Candida parapsilosis = assay: Antifungal activity against Candida parapsilosis isolates after 48 hrs by CLSI M27-A2 procedure based assay; conditions: Lodderomyces parapsilosis, 48 h
How it was run: (§2)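 Candida isolates tested by CLSI M27-A2 broth microdilution at final 0.015–16 µg/ml, or 0.125–128 µg/ml for the comparator azole. Incubation was at 35°C with a visual read at 48 h. MIC-2 was the lowest concentration giving a prominent turbidity drop, about 50% growth inhibition.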

Candida albicans = assay: Antifungal activity against Candida albicans isolates after 48 hrs by CLSI M27-A2 procedure based assay; conditions: Candida albicans, 48 h; how it was run: as §2
Mucor [1] = assay: Antifungal activity against Mucor isolates assessed as lowest compound concentration that produced complete inhibition of microbial growth after 24 hrs by CLSI M38-A procedure based assay; conditions: Mucor, 24 h
How it was run: (§3)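 Zygomycete isolates subcultured on potato dextrose or Sabouraud agar, then tested by CLSI M38-A broth microdilution. Drugs were serially diluted in plates at final 0.015–16 µg/ml and incubated at 35°C. Plates were read by eye at 24 h. MIC-0 was the lowest concentration giving complete growth inhibition.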

Mucor [2] = assay: Antifungal activity against Mucor isolates assessed as lowest compound concentration that produced slight growth or approximately 25% of that of growth control after 24 hrs by CLSI M38-A procedure based assay
How it was run: (§4)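 Clinical isolates were kept at –70°C as spore suspensions in sterile water and subcultured on potato dextrose or Sabouraud agar before testing. Broth microdilution used DMSO stocks in trays stored at –70°C, with final drug 0.015–16 µg/ml.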

Rhizopus [3] = assay: Antifungal activity against Rhizopus isolates assessed as lowest compound concentration that produced complete inhibition of microbial growth after 24 hrs by CLSI M38-A procedure based assay; conditions: Rhizopus, 24 h; how it was run: as §3
Rhizopus [4] = assay: Antifungal activity against Rhizopus isolates assessed as lowest compound concentration that produced slight growth or approximately 25% of that of growth control after 24 hrs by CLSI M38-A procedure based assay
How it was run: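 Rhizopus isolates tested by CLSI M38-A broth microdilution at final 0.015–16 µg/ml, 35°C, read by eye at 24 h.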

Absidia [5] = assay: Antifungal activity against Absidia isolates assessed as lowest compound concentration that produced complete inhibition of microbial growth after 24 hrs by CLSI M38-A procedure based assay; how it was run: as §3
Absidia [6] = assay: Antifungal activity against Absidia isolates assessed as lowest compound concentration that produced slight growth or approximately 25% of that of growth control after 24 hrs by CLSI M38-A procedure based assay; how it was run: as §4
Cunninghamella [7] = assay: Antifungal activity against Cunninghamella isolates assessed as lowest compound concentration that produced complete inhibition of microbial growth after 24 hrs by CLSI M38-A procedure based assay; how it was run: as §3
Cunninghamella [8] = assay: Antifungal activity against Cunninghamella isolates assessed as lowest compound concentration that produced slight growth or approximately 25% of that of growth control after 24 hrs by CLSI M38-A procedure based assay; how it was run: as §4
Syncephalastrum [9] = assay: Antifungal activity against Syncephalastrum isolates assessed as lowest compound concentration that produced complete inhibition of microbial growth after 24 hrs by CLSI M38-A procedure based assay; how it was run: as §3
Syncephalastrum [10] = assay: Antifungal activity against Syncephalastrum isolates assessed as lowest compound concentration that produced slight growth or approximately 25% of that of growth control after 24 hrs by CLSI M38-A procedure based assay; how it was run: as §4
Scedosporium apiospermum [11] = assay: Antifungal activity against Scedosporium apiospermum isolates assessed as lowest compound concentration that produced complete inhibition of microbial growth after 24 hrs by CLSI M38-A procedure based assay; conditions: Scedosporium apiospermum, 24 h
Scedosporium apiospermum [12] = assay: Antifungal activity against Scedosporium apiospermum isolates assessed as lowest compound concentration that produced slight growth or approximately 25% of that of growth control after 24 hrs by CLSI M38-A procedure based assay
Lomentospora prolificans [13] = assay: Antifungal activity against Scedosporium prolificans isolates assessed as lowest compound concentration that produced complete inhibition of microbial growth after 24 hrs by CLSI M38-A procedure based assay; conditions: Lomentospora prolificans, 24 h
Lomentospora prolificans [14] = assay: Antifungal activity against Scedosporium prolificans isolates assessed as lowest compound concentration that produced slight growth or approximately 25% of that of growth control after 24 hrs by CLSI M38-A procedure based assay
Nakaseomyces glabratus = assay: Antifungal activity against Candida glabrata isolates after 48 hrs by CLSI M27-A2 procedure based assay; conditions: Nakaseomyces glabratus, 48 h; how it was run: as §2
Candida tropicalis = assay: Antifungal activity against Candida tropicalis isolates after 48 hrs by CLSI M27-A2 procedure based assay; conditions: Candida tropicalis, 48 h; how it was run: as §2
Candida = assay: Antifungal activity against Candida sp. isolates after 48 hrs by CLSI M27-A2 procedure based assay
How it was run: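 Candida isolates were stored at –70°C as yeast suspensions and subcultured on potato dextrose or Sabouraud agar before use. Broth microdilution used DMSO drug stocks, with final well concentrations of 0.015–16 or 0.125–128 µg/ml depending on the azole. Plates were incubated at 35°C and read macroscopically at 48 h. MIC-2 was the lowest concentration giving a prominent turbidity decrease (~50% growth inhibition).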

Pichia kudriavzevii = assay: Antifungal activity against Candida krusei isolates after 48 hrs by CLSI M27-A2 procedure based assay; how it was run: as §2
Fusarium [15] = assay: Antifungal activity against Fusarium sp. isolates assessed as lowest compound concentration that produced complete inhibition of microbial growth after 24 hrs by CLSI M38-A procedure based assay; conditions: Fusarium, 24 h
Fusarium [16] = assay: Antifungal activity against Fusarium sp. isolates assessed as lowest compound concentration that produced slight growth or approximately 25% of that of growth control after 24 hrs by CLSI M38-A procedure based assay

Which MIC50 (Aspergillus terreus) does the source give for `C[C@@H](c1ncncc1F)[C@](O)(Cn1cncn1)c1ccc(F)cc1F` [VORICONAZOLE] here?
The MIC50 was 1 µg/mL (≈ 2.86 µM).

What about the MIC90 (Aspergillus terreus) of the same compound?
Its MIC90 is 1 µg/mL (≈ 2.86 µM).

What about the MIC50 (Aspergillus fumigatus) of the same compound?
Its MIC50 is 0.5 µg/mL (≈ 1.43 µM).

What about the MIC90 (Aspergillus fumigatus) of the same compound?
Its MIC90 is 1 µg/mL (≈ 2.86 µM).

And the MIC50 (Aspergillus flavus)?
The MIC50 was 1 µg/mL (≈ 2.86 µM).

And the MIC90 (Aspergillus flavus)?
The MIC90 was 1 µg/mL (≈ 2.86 µM).

What about the MIC50 (Aspergillus niger) of the same compound?
The MIC50 was 1 µg/mL (≈ 2.86 µM).

What about the MIC90 (Aspergillus niger) of the same compound?
The MIC90 was 1 µg/mL (≈ 2.86 µM).

And the MIC (Aspergillus sp.)?
Its MIC is 0.125 µg/mL (≈ 0.358 µM).

And the MIC (Candida parapsilosis)?
Its MIC is < 0.015 µg/mL.

And the MIC50 (Candida parapsilosis)?
Its MIC50 is < 0.015 µg/mL.

And the MIC90 (Candida parapsilosis)?
Its MIC90 is 0.06 µg/mL (≈ 0.172 µM).

And the MIC50 (Candida albicans)?
Its MIC50 is 0.03 µg/mL (≈ 0.0859 µM).

And the MIC90 (Candida albicans)?
Its MIC90 is 0.06 µg/mL (≈ 0.172 µM).

What about the MIC50 (Mucor [1]) of the same compound?
The MIC50 was > 16 µg/mL.

And the MIC90 (Mucor [1])?
The MIC90 was > 16 µg/mL.

What about the MIC50 (Mucor [2]) of the same compound?
Its MIC50 is 16 µg/mL (≈ 45.8 µM).

What about the MIC90 (Mucor [2]) of the same compound?
The MIC90 was > 16 µg/mL.

And the MIC (Rhizopus [3])?
The MIC was 8 µg/mL (≈ 22.9 µM).

And the MIC50 (Rhizopus [3])?
The MIC50 was 8 µg/mL (≈ 22.9 µM).

And the MIC90 (Rhizopus [3])?
Its MIC90 is 16 µg/mL (≈ 45.8 µM).

What about the MIC50 (Rhizopus [4]) of the same compound?
The MIC50 was 8 µg/mL (≈ 22.9 µM).

What about the MIC90 (Rhizopus [4]) of the same compound?
The MIC90 was > 16 µg/mL.

What about the MIC (Absidia [5]) of the same compound?
Its MIC is 4 µg/mL (≈ 11.5 µM).

And the MIC (Absidia [6])?
The MIC was 4 µg/mL (≈ 11.5 µM).

And the MIC (Cunninghamella [7])?
The MIC was > 16 µg/mL.

And the MIC (Cunninghamella [8])?
Its MIC is 8 µg/mL (≈ 22.9 µM).

And the MIC (Syncephalastrum [9])?
The MIC was 4 µg/mL (≈ 11.5 µM).

And the MIC (Syncephalastrum [10])?
The MIC was 2 µg/mL (≈ 5.73 µM).

And the MIC50 (Scedosporium apiospermum [11])?
The MIC50 was 0.5 µg/mL (≈ 1.43 µM).

And the MIC90 (Scedosporium apiospermum [11])?
Its MIC90 is 1 µg/mL (≈ 2.86 µM).

What about the MIC50 (Scedosporium apiospermum [12]) of the same compound?
The MIC50 was 0.25 µg/mL (≈ 0.716 µM).

What about the MIC90 (Scedosporium apiospermum [12]) of the same compound?
Its MIC90 is 0.5 µg/mL (≈ 1.43 µM).

And the MIC (Lomentospora prolificans [13])?
The MIC was 16 µg/mL (≈ 45.8 µM).

What about the MIC (Lomentospora prolificans [14]) of the same compound?
The MIC was 4 µg/mL (≈ 11.5 µM).

What about the MIC50 (Nakaseomyces glabratus) of the same compound?
The MIC50 was 0.125 µg/mL (≈ 0.358 µM).

And the MIC90 (Nakaseomyces glabratus)?
The MIC90 was 1 µg/mL (≈ 2.86 µM).

And the MIC50 (Candida tropicalis)?
The MIC50 was 0.03 µg/mL (≈ 0.0859 µM).

What about the MIC90 (Candida tropicalis) of the same compound?
Its MIC90 is 0.06 µg/mL (≈ 0.172 µM).

What about the MIC (Candida) of the same compound?
The MIC was 0.006 µg/mL (≈ 0.0172 µM).

And the MIC (Pichia kudriavzevii)?
The MIC was 0.125 µg/mL (≈ 0.358 µM).

What about the MIC50 (Fusarium [15]) of the same compound?
The MIC50 was 4 µg/mL (≈ 11.5 µM).

What about the MIC90 (Fusarium [15]) of the same compound?
Its MIC90 is 16 µg/mL (≈ 45.8 µM).

And the MIC50 (Fusarium [16])?
The MIC50 was 4 µg/mL (≈ 11.5 µM).

And the MIC90 (Fusarium [16])?
The MIC90 was 8 µg/mL (≈ 22.9 µM).
